# Assay outcomes as filed in PubChem.
# Only a selection was taken, and hits are over-represented in it overall.
# INS promoter act – TRM-6 insulin promoter activation; 130,000 compounds, 0.81% hits; AID 1296; TRM-6 cells, insulin promoter eGFP reporter, imaging; plate-scaled: unstimulated 0, stimulated control 100; activation, % at 2 µM;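 active = activation at 2 µM above a set limit, confirmed on inspection of the cell images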;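 note: share of cells whose green reporter signal exceeds an intensity cutoff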
#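 Test system: human fetal islet-derived TRM-6 cells with tamoxifen-inducible insulin promoter–eGFP reporter; schedule: overnight tamoxifen, then two-day compound incubation at 37 °C; measured by: high-content imaging of fixed cells with Hoechst nuclear stain; evaluation: percent cells above green-intensity threshold, converted to percent activation versus plate controls; control set: stimulated and unstimulated wells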
# * marks the source's active call; other numbers are inactive results; + = active, no number.
SMILES,INS promoter act
O=C1Cn2c(nc3ccccc32)N1c1cccc(C(F)(F)F)c1,0
CCOC(=O)C(C)Sc1ncnc2nc[nH]c12 (stereo unspecified),513*
O=C(CCl)Nc1cn(-c2ccccc2)nc1-c1ccccc1,-7
CCOC(=O)c1cc2ccc(OC)cc2oc1=O,5
CN(C)C(=O)C(NC(=O)c1ccccc1)=C(Cl)Cl,-7
CCc1nnc(SCC(=O)Nc2ccccc2Cl)nc1CC,-7
Cc1ccc(N=C2CCCN2Cc2ccccc2)c(C#N)c1,266
COc1cc2c(cc1NC(=O)COc1ccc3ccccc3c1)oc1ccccc12,-7
Clc1ccc2oc(-c3ccccc3)cc(=NCCCN3CCOCC3)c2c1,321*
CN(C)CCN(C(=O)c1cccc(Cl)c1)c1nc2c(Cl)cccc2s1,-10
Cc1cc(C)n(-c2cc(=O)n(C)c(=O)n2C)n1,-3
Cc1c(Cl)c([N+](=O)[O-])nn1Cc1ccc(C(=O)Nc2ccc(Cl)cn2)o1,3
O=C(CCCCCN1C(=O)c2ccccc2C1=O)Nc1ccc2c(c1)OCCO2,0
Fc1ccccc1/C=N/NC(=S)Nc1ccc(Cl)cc1Cl,114
C/C(=N\NC(=O)c1ccccc1-n1cccc1)C1CC1,-4
NC(=O)C1CC(=O)N(c2ccc(OCc3c(Cl)cccc3Cl)cc2)C1 (stereo unspecified),0
Cc1ccc(C)c(NC(=O)CSc2nc3ccc(N4C(=O)c5ccccc5C4=O)cc3s2)c1,3
COc1ccc(N2C(=O)CC(SCC(=O)O)C2=O)cc1 (stereo unspecified),438*
CC(Cl)C(=O)Nc1ccccc1C#N (stereo unspecified),-3
COc1ccccc1N1CCN(C(CNC(=O)c2ccc3c(c2)OCO3)c2cccnc2)CC1 (stereo unspecified),0
O=C(Nc1ccc(Cl)cc1C(=O)N1CCOCC1)c1cccc([N+](=O)[O-])c1,7
Cc1nnc(NC(=O)c2cccc(NC(=O)C(C)C)c2)s1,-5
CCNC(=O)CC1C(=O)N(c2ccc(F)cc2)C(=O)N1CCc1ccc(OC)cc1 (stereo unspecified),154*
Cc1nc2ccc([N+](=O)[O-])cc2s1,8
COc1ccc(-c2nnn(Cc3ccccc3F)n2)cc1,521*
SMILES,INS promoter act
COCCNC(=O)C(=O)NNC(=O)c1ccccc1OC,8
CCCn1c(CN(C)Cc2ccccc2)nc2c1c(=O)n(C)c(=O)n2C,0
O=C(COC(=O)CNS(=O)(=O)c1cccc(Br)c1)NC(=O)Nc1ccc2c(c1)OCCO2,400*
CCS(=O)(=O)Nc1ccc(C2=NN(S(C)(=O)=O)C(c3cccs3)C2)cc1 (stereo unspecified),106
COn1c(=O)c(-c2cccs2)[n+]([O-])c2ccccc21,87*
O=c1cc(N2CCOCC2)cnn1-c1ccccc1,-8
COc1ccc(OC)c(Nc2nc(-c3cccs3)cs2)c1,64
CCOC(=O)c1cnc(N2CCN(C(=O)OCC)CC2)[nH]c1=O,0
CCOc1cnn(Cc2ccccc2)c(=O)c1SCc1ccccc1,-3
CC1=NN(C(C#N)c2cccc([N+](=O)[O-])c2)C(C)(C)C1 (stereo unspecified),10
N#CCC(=O)N1CCN(C=O)CC1,5
CCOC(=O)N1CCC(Nc2c(NCCCN3CCN(C4CCCCC4)CC3)c(=O)c2=O)CC1,-8
COc1ccc(N=C2S/C(=C\c3cccs3)C(=O)N2CC(C)C)cc1,-3
O=[N+]([O-])c1cccc(S(=O)(=O)NCCCN2CCOCC2)c1,0
COc1ccc(NC(=O)C2CCCN2C(=O)Nc2ccccc2)cc1OC (stereo unspecified),-7
Cc1[nH]n(-c2ccccc2)c(=O)c1/C=N/N1C(=O)c2ccc3c4c(ccc(c24)C1=O)CC3,-9
CCCCNC(=S)N1CCn2cccc2C1c1ccccc1 (stereo unspecified),0
Clc1ccc(CO/N=C2\CCCc3nonc32)c(Cl)c1,-3
CC(NC(=O)CN1CCc2ccccc21)c1ccccc1 (stereo unspecified),-3
CC(=O)Nc1ccc(NC(=O)C(C)OC(=O)c2ccc(C)s2)cc1 (stereo unspecified),0
CC1(C)CC(=O)C(C=N)=C(O)C1,4
CC(C(=O)NC1=NCCS1)N1C(=O)C2CC=CCC2C1=O (stereo unspecified),121*
CCOC(=O)c1cc2sc(C)cc2n1CC(=O)N(CC)CC,8
Cc1nc2cccc(C(=O)NCc3ccccc3)c2o1,7
COc1ccc(C(=O)N2CCC(C(=O)O)CC2)cc1,-6
SMILES,INS promoter act
CCN(CC)CC(=O)N1c2ccccc2Sc2ccc(Cl)cc21,262
Cc1cccnc1NC(=O)COc1ccc2oc3c(c2c1)CCCC3,433*
O=c1oc2cc(O)ccc2cc1-c1nc2c(s1)CCc1ccccc1-2,733*
N#C/C(=C/c1ccc(N2CCCCC2)o1)C(=O)Nc1ccc2ccccc2c1,186
O=C(Nc1ccc(Cl)cc1)OCCn1nnnc1C(c1ccccc1Cl)N1CCOCC1 (stereo unspecified),3
Cc1ccc(/C([O-])=C(/C(=S)NCc2ccccc2)[n+]2cccc(CO)c2)cc1[N+](=O)[O-],+
COc1ccc(C(=O)N/N=C/c2ccc(OC)c(OS(=O)(=O)c3ccccc3)c2)cc1,-5
COc1cc(NC(=O)c2ccc3c(c2)OCO3)c2ncccc2c1,412*
CC(C)c1nc(-c2ccccc2)c(-c2ccccc2)[nH]1,-87
CC(=O)Nc1sc(C)c(C)c1C(=O)OCC(=O)Nc1cc(S(=O)(=O)N2CCCCC2)ccc1Cl,0
CCOC(=O)C1=C(N)OC(CCl)=C(C#N)C1c1ccsc1 (stereo unspecified),0
COc1ccc(C(=O)NC(CC(=O)O)c2cc([N+](=O)[O-])ccc2Cl)c(SC)c1 (stereo unspecified),0
Clc1ccc(-c2nnc(COc3ncnc4sccc34)o2)cc1,-7
O=C(CC1NC(=O)NC1=O)Nc1cccc2ccccc12 (stereo unspecified),569*
c1cnc(N2CCN(Cc3ccc4c(c3)OCO4)CC2)nc1,314*
O=C1C2C3C=CC(C4CC34)C2C(=O)N1/N=C/c1cccs1 (stereo unspecified),10
S=C(c1ccc(-c2ccc(Cl)cc2)o1)N1CCCCC1,7
Cn1ccnc1C(=O)c1cc(SCC(=O)NCc2ccccc2)nc2ccccc12,0
CCNC(=O)C1CCCc2c1[nH]c1ccc(Cl)cc21 (stereo unspecified),0
N/C(Cc1cccs1)=N\OC(=O)COc1ccc(Cl)cc1Cl,3
Cc1cccc(NS(=O)(=O)c2ccc3c(c2)OCCO3)c1,-7
COc1ccc(CN2C(=O)c3cccnc3C2Nc2cc(Cl)c(OC)cc2OC)cc1 (stereo unspecified),136*
Cc1cc(-c2csc(NC(=O)c3ccc(C#N)cc3)n2)c(C)n1Cc1ccco1,-7
COc1ccc2occ(NC(C)=O)c2c1,-4
COc1ccc(F)cc1S(=O)(=O)N1CCCC(C)C1 (stereo unspecified),-9
SMILES,INS promoter act
CCOC(=O)NC1(C(F)(F)F)C(=O)N(Cc2ccccc2)C2=C1C(=O)CC(C)(C)C2 (stereo unspecified),-3
CCOC(=O)c1ccc(S(=O)(=O)Nc2ccc3cn[nH]c3c2)cc1,5
COc1cc(/C=C(\C#N)c2ccccn2)ccc1OCC(=O)Nc1cccc(C(F)(F)F)c1,280*
CCN1CCCc2cc(CN(CCN3CCOCC3)C(=S)Nc3ccccc3C)ccc21,-8
CCc1nnc(NC(=O)CCC(=O)NCCc2ccc(OC)c(OC)c2)s1,7
O=C(CSc1nc2ccccc2[nH]1)Nc1nc(-c2ccc(Br)cc2)cs1,-5
